# Only some compounds are listed: those with a hit (about 3.6% of all), similar ones and a draw of the others.
# ATG4B inh: blocks human ATG4B protease cleavage of LC3 substrate; ATG4B cleavage of LC3-PLA2, NBD-HPC fluorescence, 1 h; inhibition, % at 8.33 µM; 340,000 tested, 0.51% active; in the data active = inhibition above about 40%
# SENP1 inh: inhibitors of human SENP1 SUMO protease catalytic domain. Q9P0U3. recombinant SENP1 catalytic domain, CyPet-SUMO1-YPet FRET cleavage. inhibition, % at 10 µM. 360,000 tested, 0.21% active. AID 624204;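 active = inhibition at least 30% at 10 µM, raw YFP signal under a set limit, fluorescence ratio 0.5 to 1.5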;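 also: 0% = enzyme with DMSO and 100% = no enzyme wells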
# Target sequence (Q9P0U3 419-644 limits assumed): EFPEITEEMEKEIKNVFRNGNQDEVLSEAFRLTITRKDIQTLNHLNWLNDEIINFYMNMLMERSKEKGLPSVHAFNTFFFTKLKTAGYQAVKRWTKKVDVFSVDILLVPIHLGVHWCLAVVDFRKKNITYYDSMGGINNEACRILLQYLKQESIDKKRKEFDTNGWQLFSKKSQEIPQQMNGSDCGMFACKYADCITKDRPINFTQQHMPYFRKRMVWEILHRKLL
#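 system = hSENP1 catalytic domain, recombinant | reagent = SFCypet-SUMO1-SFYpet substrate at 25 nM | doses = one dose per compound, 10 µM, 0.5% DMSO | incubation = enzyme reaction for 50 min at room temperature, dark | measured by = FRET, CFP and YFP emission | controls = no-enzyme low, enzyme-DMSO high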
# UCH37 DUB inh: inhibitors of human deubiquitinating enzyme UCH37; Q9Y5K5; purified proteasome/UCH37, Ub-AMC cleavage fluorescence; inhibition, % (concentration not given with the values); 330,000 tested, 0.33% active; AID 588478;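 active = mean inhibition over replicate wells above about 20%, limit read from the data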;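 also: 0% = compound-free wells with enzyme and 100% = wells lacking proteasome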
# Target sequence (Q9Y5K5 whole entry, looked up): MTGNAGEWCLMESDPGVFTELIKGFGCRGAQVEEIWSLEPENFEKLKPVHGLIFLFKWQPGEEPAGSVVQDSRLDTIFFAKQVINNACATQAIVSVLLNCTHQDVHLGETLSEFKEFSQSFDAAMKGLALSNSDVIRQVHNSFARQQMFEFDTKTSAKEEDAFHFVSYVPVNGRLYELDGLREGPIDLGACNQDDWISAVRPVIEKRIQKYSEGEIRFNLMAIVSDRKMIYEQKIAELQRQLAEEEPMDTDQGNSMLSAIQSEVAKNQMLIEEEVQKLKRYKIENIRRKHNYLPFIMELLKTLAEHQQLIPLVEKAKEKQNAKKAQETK
#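 Test system – human UCH37 enzyme supplied as purified proteasome complex · Incubation – 30 min preincubation with enzyme, 25 min cleavage at room temperature · Detection – AMC fluorescence from Ub-AMC cleavage, excitation 355 nm, emission 460 nm · Benchmarks – no-proteasome wells (full inhibition) and compound-free wells (no inhibition)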
# NadD inh: NadD (S. aureus) enzyme inhibition. 360,000 tested, 0.78% active. inhibition, % at 20 µM. purified NadD enzyme, colorimetric absorbance read-out. AID 602399; in the data active = inhibition above about 26%
# GRIN3A LBD mod: NR3A (human) ligand-binding domain modulation | NR3A LBD differential scanning fluorimetry, Tm shift; 0% = protein alone, 100% = glycine-bound protein | Tm shift relative to glycine control, % at 25 µM | 340,000 tested, 2.5% active | AID 1259313;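 active = melting temperature shift of at least 10% of the positive control shift, at one fixed dose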
# SENP1 inh conf: confirmation of human SENP1 SUMO protease inhibitors. 520 tested, 34% active. shares compounds with SENP1 inh. AID 651678. inhibition, % at 10 µM. recombinant SENP1, CyPet-SUMO1-YPet FRET cleavage; in the data active = inhibition mostly above about 35%, no sharp cut-off; inactive = mostly below about 32%;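 also: 0% = enzyme with DMSO and 100% = no enzyme control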
# SENP1 kin conf: confirmation of human SENP1 SUMO protease inhibitors, kinetic; shares compounds with SENP1 inh; recombinant SENP1, CyPet-SUMO1-YPet FRET kinetic cleavage; inhibition, % at 10 µM; 520 tested, 26% active; AID 651690; in the data active = inhibition mostly above about 32%, no sharp cut-off; inactive = mostly below about 29%;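 also: 0% = DMSO with enzyme and 100% = no enzyme substrate only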
# * = called active by the depositor; / = no result given; ! = not active in a repeat.
SMILES,ATG4B inh,SENP1 inh,UCH37 DUB inh,NadD inh,GRIN3A LBD mod,SENP1 inh conf,SENP1 kin conf
Nc1nc(-c2c[nH]c3ccccc23)cs1,0,-4,2,7,-3,/,/
O=C(Nc1ccc2c(c1)OCO2)C(=O)c1c[nH]c2ccccc12,-4,31*,8,-1,0,37,32*
O=C(/C=C/c1ccccc1)NNC(=O)c1cccs1,-3,1,0,-10,-1,/,/
COC(=O)c1ccc(-c2nc(O)c(C)s2)cc1,6,41*,-12,3,3,87*,56*
Cc1ccc2nc3sc(C(=O)NCc4ccco4)c(N)c3cc2c1,-6,34*,-2,11,-1,110*,71*
COc1ccc2sc(/C=C/c3ccccc3O)[n+](C)c2c1,-2,39*,14,5,0,58*,40*
O=c1[nH]ncc2c3ccccc3n(Cc3cccc(Cl)c3)c12,-10,86*,/,-13,-5,106*,62*
CC(=O)Oc1ccc(N2C(=O)C3C(C2=O)C(C(=O)c2ccc(Cl)cc2)N2CCCC32)cc1 (stereo not given),-7,61*,2,22,1,86*,45*
CC(=O)/C=C\c1ccccc1OC(=O)c1cc2ccccc2oc1=O,-3,0,-5,-4,1,/,/
CNc1ccc(/C=C(\C#N)c2ccccn2)cc1[N+](=O)[O-],-2,46*,2,2,-4,31,23
Cc1nnc(C)n1N=Cc1cccc([N+](=O)[O-])c1,/,/,3,/,/,/,/
Cc1nc(C)c(C(=O)OCC(=O)Nc2ccccc2SCC#N)s1,-5,45*,1,-5,2,6,8
C=CCSc1nc2c(sc3nc(C)cc(C)c32)c(=O)[nH]1,-3,0,-15,27,-1,/,/
Cn1c(=O)c2[nH]c(-c3ccccc3Cl)c(O)c2n(C)c1=O,1,32*,1,0,1,11,16
COc1ccc2oc(=O)c(/C(N)=N/NC(=O)c3ccncc3)cc2c1,9,37*,/,5,2,8,9
Cc1ccc2c(c1)C(=C(C#N)C#N)CCN2,-3,36*,/,4,-12,52*,33*
COc1ccccc1NS(=O)(=O)c1ccc(NN=C(C)C(C)C)c([N+](=O)[O-])c1,/,/,3,/,/,/,/
Nc1nn(-c2ccccc2)c2ccc([N+](=O)[O-])cc12,0,32*,10,-4,1,32,8
C=CCN(CC=C)CCOc1ccccc1F,-14,1,4,0,-1,/,/
CC1CC(C)CN(CCCNS(=O)(=O)c2ccc3c(c2)oc(=O)n3C)C1 (stereo not given),1,33*,-1,2,5,8,6
CCC(C)c1ccccc1OCCOCCN1CCCC1 (stereo not given),4,0,-1,-3,2,/,/
Cc1cc(Cl)ccc1NC(=O)C=NO,/,/,3,/,/,/,/
Cc1cc(NN=Cc2ccc(Cl)cc2)nc(NCc2ccccc2)n1,/,/,6,/,/,/,/
CCN1C(=O)c2cccc3c(NC(=O)c4cccc(N5C(=O)CCC5=O)c4)ccc1c23,2,58*,10,0,-1,44*,28
Cn1c(=O)oc2cc(S(=O)(=O)Nc3cccc4c3CCCC4)ccc21,-20,33*,1,0,0,13,17
SMILES,ATG4B inh,SENP1 inh,UCH37 DUB inh,NadD inh,GRIN3A LBD mod,SENP1 inh conf,SENP1 kin conf
O=C(COc1ccc(Cl)cc1Cl)NN=Cc1ccc(OC2OC(CO)C(O)C(O)C2O)cc1 (stereo not given),/,/,1,/,/,/,/
O=C(CCNc1n[nH]c(=O)[nH]c1=O)NN=Cc1ccc(Br)cc1,/,/,1,/,/,/,/
O=C(C[n+]1cc(Br)cc2ccccc21)c1ccc(Br)cc1,7,52*,2,6,0,14,8
Cc1cc(CN2CCCCC2C(=O)Nc2ccc(Oc3cccnc3)cc2)oc1C (stereo not given),10,-4,2,1,1,/,/
CC(C)CNC(=O)c1ccc(C2SCC(=O)N2Cc2ccccc2)cc1 (stereo not given),-1,46*,2,-1,-2,35*,29
Cc1nn(-c2ccccc2)c(Cl)c1/C=N/Nc1nc2ccccc2n1C,4,33*,/,13,-10,6,2
COc1cc(/C=C2\SC(=S)N(N3CCOCC3)C2=O)cc(OC)c1OC,-7,4,5,-5,0,/,/
COc1ccc(C=NNC(=O)CNC(=O)c2ccc(S(=O)(=O)N3CCOCC3)cc2)c(OC)c1,/,/,6,/,/,/,/
CCCn1c(N=Cc2cc(OC)ccc2O)nc2ccccc21,/,/,-1,/,/,/,/
CN1CCN(S(=O)(=O)c2ccc3c(c2)oc(=O)n3C)CC1,3,33*,2,0,-2,1,9
Nc1ccc2c(c1)C(=NO)c1cc([N+](=O)[O-])ccc1-2,-9,83*,/,3,28*,86*,47*
COc1ccc(Br)cc1C=NNC(=O)C[n+]1ccccc1,/,/,4,/,/,/,/
CN1C(=O)/C(=C/c2ccc(OC(=O)c3ccco3)cc2)SC1=S,-3,46*,3,1,1,23,12
Cc1[nH]n(-c2ccccc2)c(=O)c1C(C[N+](=O)[O-])c1ccc(F)cc1 (stereo not given),-6,3,10,0,0,/,/
Brc1ccccc1/C=N/Nc1ccccn1,3,44*,/,1,1,-4,-2
NC(=S)c1cc2cc(Br)ccc2oc1=O,3,45*,3,1,-2,67*,51*
Cc1ccc(NC(=O)c2ccc(NCc3ccco3)c([N+](=O)[O-])c2)cc1Cl,-9,37*,5,-2,15*,24,17
O=[N+]([O-])c1ccc(C=NNc2ccccc2)cc1,3,72*,3,0,34*,59*,43*
Cn1c(=O)oc2cc(S(=O)(=O)N3CCN(c4ccc(F)cc4)CC3)ccc21,-8,37*,7,5,-1,6,3
COc1ccc(C=N/N=C2/NC(=O)C(c3ccccc3)S2)c(OC)c1 (stereo not given),/,/,10,/,/,/,/
COc1ccc(/C=C/C(=O)Nc2ccc(OC)cc2[N+](=O)[O-])cc1,1,64*,-4,-5,-30,36,27
CN1Cc2c(N)cccc2C(c2ccccc2)C1 (stereo not given),0,74*!,0,4,-4,67*,45*
Nc1nonc1-n1nnc(C(=O)NN=Cc2ccc(OCc3ccccc3F)cc2)c1CN1CCCCC1,/,/,-2,/,/,/,/
Cc1cc(C=NNc2nc(N)ncc2[N+](=O)[O-])c(C)n1-c1cccc(C(F)(F)F)c1,/,/,6,/,/,/,/
Clc1ccc(-c2ccc(C=Nc3ccc(N4CCOCC4)cc3)o2)c(Cl)c1,6,32*,3,-4,2,-2,3

# High-throughput results deposited in PubChem by several laboratories.
